Consider 12 compounds from ChEMBL document CHEMBL3272012, “5-(Tetradecyloxy)-2-furancarboxylic acid and related hypolipidemic fatty acid-like alkyloxyarylcarboxylic acids” (J Med Chem, 1977).

The subject of data set [1] is Rattus norvegicus. Put plainly: Increase in cholesterol level in Wistar rat liver at 419 umol/kg/day administered through diet for 10 days. To be noted: in vivo, po, 240 h. It counts as ADME, organism-based. The method, boiled down: (§1)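 Male Wistar rats (170-190 g), six per group, given compound by admixture to lab chow ad libitum for 4 or 10 days, dose derived from food intake. Liver cholesterol determined by automated procedure, expressed as mg/g wet tissue, compared with an untreated control group by Student's t test.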

For data set [2], the system named is Rattus norvegicus. The data set is described as follows: Hypolipidemic activity in Wistar rat assessed as reduction in plasma cholesterol level at 419 umol/kg/day administered through diet for 10 days. The data set is classed as functional. To be noted: 240 h. The method, boiled down: (§2)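 Young male Wistar rats, 170-190 g initial weight, groups of six, given compound mixed thoroughly into Purina Lab Chow ad libitum for 4 or 10 days as stated. Daily dose calculated from food consumption and body weight. Bled by cardiac puncture at end of treatment; plasma cholesterol measured by automated procedure. Expressed as percent reduction versus simultaneous untreated control group; Student's t test.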

In data set [3] the test system is Rattus norvegicus. The data set is described as follows: Increase in liver weight in Wistar rat at 419 umol/kg/day administered through diet for 10 days. To be noted: in vivo, po, 240 h. It counts as ADME, organism-based. The method, boiled down:
(§3)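 Male Wistar rats (170-190 g initial), groups of six, dosed via diet ad libitum for 4 or 10 days, daily dose from food consumption. Liver wet weight measured, expressed as g/100 g final body weight, compared with untreated controls run simultaneously.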

In data set [4] the test system is Rattus norvegicus. The data set is described as follows: Hypolipidemic activity in Wistar rat assessed as reduction in plasma triglyceride level at 419 umol/kg/day administered through diet for 10 days. To be noted: 240 h. The data set is classed as functional. The method, boiled down:
(§4)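 Young male Wistar rats (initial weight 170-190 g), groups of six, fed compound mixed into Purina Lab Chow ad libitum for 4 or 10 days; daily dose calculated from food consumption and body weight. Bled by cardiac puncture; plasma cholesterol and triglycerides by automated procedures; percent reduction versus simultaneous untreated controls, Student's t test.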

For data set [5], the system named is Rattus norvegicus. The data set is described as follows: Hypolipidemic activity in Wistar rat assessed as reduction in plasma cholesterol level at 439 umol/kg/day administered through diet for 4 days. The data set is classed as functional. To be noted: 96 h. In outline:
as §2

In data set [6] the test system is Rattus norvegicus. Put plainly: Hypolipidemic activity in Wistar rat assessed as reduction in plasma triglyceride level at 439 umol/kg/day administered through diet for 4 days. It counts as functional. To be noted: 96 h. The method, boiled down:
as §4

The subject of data set [7] is Rattus norvegicus. The data set is described as follows: Increase in liver weight in Wistar rat at 439 umol/kg/day administered through diet for 4 days. It counts as ADME, organism-based. To be noted: in vivo, po, 96 h. The method, boiled down: as §3
Data set [8] concerns Rattus norvegicus. The data set is described as follows: Hypolipidemic activity in Wistar rat assessed as reduction in plasma triglyceride level at 499 umol/kg/day administered through diet for 4 days. It counts as functional. To be noted: 96 h. In outline:
as §4

Data set [9] concerns Rattus norvegicus. The data set is described as follows: Increase in liver weight in Wistar rat at 499 umol/kg/day administered through diet for 4 days. The data set is classed as ADME, organism-based. To be noted: in vivo, po, 96 h. In outline: as §3
Data set [10] deals with Rattus norvegicus. The data set is described as follows: Hypolipidemic activity in Wistar rat assessed as reduction in plasma cholesterol level at 499 umol/kg/day administered through diet for 4 days. The data set is classed as functional. To be noted: 96 h. In outline: as §2
In data set [11] the test system is Rattus norvegicus. Put plainly: Hypolipidemic activity in Wistar rat assessed as reduction in plasma cholesterol level at 456 umol/kg/day administered through diet for 10 days. The data set is classed as functional. To be noted: 240 h. In outline: as §2
In data set [12] the test system is Rattus norvegicus. The data set is described as follows: Hypolipidemic activity in Wistar rat assessed as reduction in plasma triglyceride level at 456 umol/kg/day administered through diet for 10 days. The data set is classed as functional. To be noted: 240 h.
The subject of data set [13] is Rattus norvegicus. The data set is described as follows: Hypolipidemic activity in Wistar rat assessed as reduction in plasma cholesterol level at 430 umol/kg/day administered through diet for 4 days. The data set is classed as functional. To be noted: 96 h. The method, boiled down:
as §2

The test system of data set [14] is Rattus norvegicus. Put plainly: Increase in liver weight in Wistar rat at 430 umol/kg/day administered through diet for 4 days. The data set is classed as ADME, organism-based. To be noted: in vivo, po, 96 h. In outline: as §3
The test system of data set [15] is Rattus norvegicus. The data set is described as follows: Hypolipidemic activity in Wistar rat assessed as reduction in plasma triglyceride level at 430 umol/kg/day administered through diet for 4 days. To be noted: 96 h. It counts as functional. The method, boiled down:
as §4

Data set [16] deals with Rattus norvegicus. Put plainly: Increase in cholesterol level in Wistar rat liver at 430 umol/kg/day administered through diet for 4 days. It counts as ADME, organism-based. To be noted: in vivo, po, 96 h. The method, boiled down:
as §1

For data set [17], the system named is Rattus norvegicus. Put plainly: Hypolipidemic activity in Wistar rat assessed as reduction in plasma cholesterol level at 675 umol/kg/day administered through diet for 10 days. To be noted: 240 h. It counts as functional. In outline: as §4
The subject of data set [18] is Rattus norvegicus. Put plainly: Hypolipidemic activity in Wistar rat assessed as reduction in plasma triglyceride level at 675 umol/kg/day administered through diet for 10 days. To be noted: 240 h. The data set is classed as functional.
Data set [19] relates to Rattus norvegicus. Put plainly: Increase in liver weight in Wistar rat at 675 umol/kg/day administered through diet for 10 days. The data set is classed as ADME, organism-based. To be noted: in vivo, po, 240 h.
The test system of data set [20] is Rattus norvegicus. The data set is described as follows: Hypolipidemic activity in Wistar rat assessed as reduction in plasma triglyceride level at 420 umol/kg/day administered through diet for 10 days. The data set is classed as functional. To be noted: 240 h. In outline:
as §4

Data set [21] deals with Rattus norvegicus. Put plainly: Increase in liver weight in Wistar rat at 420 umol/kg/day administered through diet for 4 days. The data set is classed as ADME, organism-based. To be noted: in vivo, po, 96 h. In outline: as §3
Data set [22] relates to Rattus norvegicus. The data set is described as follows: Increase in cholesterol level in Wistar rat liver at 420 umol/kg/day administered through diet for 10 days. The data set is classed as ADME, organism-based. To be noted: in vivo, po, 240 h. In outline:
as §1

In data set [23] the test system is Rattus norvegicus. The data set is described as follows: Hypolipidemic activity in Wistar rat assessed as reduction in plasma cholesterol level at 420 umol/kg/day administered through diet for 4 days. The data set is classed as functional. To be noted: 96 h. The method, boiled down: as §2
Data set [24] has as its system Rattus norvegicus. The data set is described as follows: Hypolipidemic activity in Wistar rat assessed as reduction in plasma triglyceride level at 480 umol/kg/day administered through diet for 4 days. To be noted: 96 h. The data set is classed as functional.
The test system of data set [25] is Rattus norvegicus. The data set is described as follows: Increase in liver weight in Wistar rat at 480 umol/kg/day administered through diet for 4 days. It counts as ADME, organism-based. To be noted: in vivo, po, 96 h.
The test system of data set [26] is Rattus norvegicus. Put plainly: Hypolipidemic activity in Wistar rat assessed as reduction in plasma cholesterol level at 480 umol/kg/day administered through diet for 4 days. The data set is classed as functional. To be noted: 96 h. In outline:
as §2

Data set [27] concerns Rattus norvegicus. The data set is described as follows: Hypolipidemic activity in Wistar rat assessed as reduction in plasma cholesterol level at 443 umol/kg/day administered through diet for 4 days. The data set is classed as functional. To be noted: 96 h. The method, boiled down: as §2
Data set [28] has as its system Rattus norvegicus. Put plainly: Hypolipidemic activity in Wistar rat assessed as reduction in plasma triglyceride level at 443 umol/kg/day administered through diet for 4 days. It counts as functional. To be noted: 96 h. The method, boiled down:
as §4

The subject of data set [29] is Rattus norvegicus. Put plainly: Hypolipidemic activity in Wistar rat assessed as reduction in plasma triglyceride level at 420 umol/kg/day administered through diet for 4 days. The data set is classed as functional. To be noted: 96 h. The method, boiled down: as §4
In data set [30] the test system is Rattus norvegicus. The data set is described as follows: Hypolipidemic activity in Wistar rat assessed as reduction in plasma triglyceride level at 374 umol/kg/day administered through diet for 4 days. To be noted: 96 h. The data set is classed as functional. In outline: as §4
The test system of data set [31] is Rattus norvegicus. Put plainly: Increase in liver weight in Wistar rat at 374 umol/kg/day administered through diet for 4 days. The data set is classed as ADME, organism-based. To be noted: in vivo, po, 96 h. The method, boiled down: as §3
In data set [32] the test system is Rattus norvegicus. The data set is described as follows: Hypolipidemic activity in Wistar rat assessed as reduction in plasma cholesterol level at 374 umol/kg/day administered through diet for 4 days. To be noted: 96 h. It counts as functional. In outline: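 Young male Wistar rats, 170-190 g at start, in groups of six, given compound mixed into Purina Lab Chow ad libitum for 4 or 10 days as stated. Daily dose was calculated from food consumption and body weight. Plasma was taken by cardiac puncture at the end and cholesterol measured by automated procedure. Results are % reduction versus a concurrent untreated control group, with Student's t test.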

The test system of data set [33] is Rattus norvegicus. Put plainly: Increase in liver weight in Wistar rat at 482 umol/kg/day administered through diet for 4 days. To be noted: in vivo, po, 96 h. The data set is classed as ADME, organism-based. In outline:
as §3

Data set [34] concerns Rattus norvegicus. Put plainly: Hypolipidemic activity in Wistar rat assessed as reduction in plasma triglyceride level at 482 umol/kg/day administered through diet for 4 days. To be noted: 96 h. It counts as functional. The method, boiled down:
as §4

Data set [35] has as its system Rattus norvegicus. Put plainly: Hypolipidemic activity in Wistar rat assessed as reduction in plasma cholesterol level at 482 umol/kg/day administered through diet for 4 days. The data set is classed as functional. To be noted: 96 h. In outline: as §2

Take `CCCCCCCCCCCCCCCCOc1ccc(C(=O)O)cc1`: the figures for the Activity with Rattus norvegicus [1] and in the data set with Rattus norvegicus [3] were 17% and 5%, respectively. Besides, the inhibition in vivo (usually the share of the control response that was lost under treatment) at 419 µmol/kg with Rattus norvegicus [2] was found to be 15%; with Rattus norvegicus [4] it was 55%.
In the case of `CCCCCCCCCCCCCCOc1ccc(C(=O)OCC)c(O)c1`, the inhibition in vivo at 439 µmol/kg in the data set with Rattus norvegicus [5] and in the data set with Rattus norvegicus [6] was 0% throughout. The same compound yielded an Activity with Rattus norvegicus [7] of 1%.
As for `CCCCCCCCCCCCCCOc1ccc(C(C)=O)o1`, the inhibition in vivo at 499 µmol/kg with Rattus norvegicus [8] amounted to 21%; with Rattus norvegicus [10], 0%. In the data set on Rattus norvegicus [9], this compound registered an Activity of 0%.
As to `CCCCCCCCCCCCCCCCOc1ccccc1C(=O)CC(=O)OC`, the inhibition in vivo at 456 µmol/kg amounted to 10% in the data set on Rattus norvegicus [11] and 23% in the data set on Rattus norvegicus [12].
With `CCCCCCCCCCCCCCOc1ccc(/C=C/C(=O)OC)cc1`, the values for the inhibition in vivo at 430 µmol/kg in the data set with Rattus norvegicus [13] and with Rattus norvegicus [15] were 28% and 67%, respectively. Moreover, the Activity in the data set on Rattus norvegicus [14] was found to be 3%; in the data set on Rattus norvegicus [16], 18%.
Regarding `CCCCCCOc1ccc(C(=O)O)cc1`, the inhibition in vivo at 675 µmol/kg with Rattus norvegicus [17] was found to be 6%; with Rattus norvegicus [18], 16%. In addition, the Activity in the data set with Rattus norvegicus [19] was 1%.
Turning to `CCCCCCCCCCCCCCCCCCOc1ccc(C(=O)O)o1`, the results for the inhibition in vivo at 420 µmol/kg in the data set on Rattus norvegicus [20] and with Rattus norvegicus [23] were 53% and 18%, respectively. For the same compound, the Activity in the data set on Rattus norvegicus [21] is 0%; with Rattus norvegicus [22], 18%.
With `CCCCCCCCCCCCCCOc1ccc(-c2nnn[nH]2)cc1`, the inhibition in vivo at 480 µmol/kg in the data set with Rattus norvegicus [24] and in the data set with Rattus norvegicus [26] was 0% in each case. Further, the Activity in the data set on Rattus norvegicus [25] was 1%.
Take `CCCCCCCCCCCCCCSc1ccc(C(=O)O)o1`: the results for the inhibition in vivo at 443 µmol/kg in the data set with Rattus norvegicus [27] and with Rattus norvegicus [28] were 18% and 62%, respectively.
For the compound `CCCCCCCCCCCCCCOc1ccc(C(=O)C(F)(F)F)o1`, the inhibition in vivo at 420 µmol/kg with Rattus norvegicus [29] worked out at 30%; in the data set with Rattus norvegicus [23] it was 2%. Further, the Activity in the data set on Rattus norvegicus [21] was 0%.
With `CCCCCCCCCCCCCCCCOc1ccc(C(=O)CCC(=O)O)cc1`, the inhibition in vivo at 374 µmol/kg was 42% with Rattus norvegicus [30] and 15% with Rattus norvegicus [32]. Besides, the Activity with Rattus norvegicus [31] is 0%.
Consider `CCCCCCCCCCCCCCOc1ccc(C(N)=O)o1`, for which the Activity with Rattus norvegicus [33] amounted to 7%. Besides, the inhibition in vivo at 482 µmol/kg with Rattus norvegicus [34] stood at 14%; in the data set on Rattus norvegicus [35], 0%.
